Assay results published in ChEMBL document CHEMBL1148725, “2,2,2-Trichloro-N-({2-[2-(dimethylamino)ethyl]-1,3-dioxo-2,3-dihydro-1H-benzo[de]isoquinolin- 5-yl}carbamoyl)acetamide (UNBS3157), a novel nonhematotoxic naphthalimide derivative with potent antitumor activity” (J Med Chem, 2007).

How the values were obtained:
MCF7 = assay: Antiproliferative activity against MCF7 cells after 72 hrs by MTT assay; assay type: functional, cell-based, Homo sapiens; conditions: Homo sapiens, MCF7, 72 h
Summary of the method: (§1)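 Cells cultured with each compound for three days; growth then read by the MTT colorimetric assay and reported as IC50 (µM).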

L1210 = assay: Antitumor activity in L1210 cells xenografted B6D2F1 mouse at 80 mg/kg, ip relative to control; assay type: functional; conditions: route intraperitoneal
Summary of the method: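 Mice grafted with L1210 leukaemia cells on day 0, then dosed i.p. four times weekly on days 1-4 and 8-11. Five mice per group. Outcome is %T/C, the median survival of treated over control. Kruskal-Wallis test followed by Dunn comparisons against control.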

LoVo = assay: Antiproliferative activity against LoVo cells after 72 hrs by MTT assay; assay type: functional, cell-based, Homo sapiens; summary of the method: as §1
[1] = Antiproliferative activity against Hs683 cells after 72 hrs by MTT assay; assay type: functional, cell-based, Homo sapiens, Hs 683; summary of the method: as §1
A549 = assay: Antiproliferative activity against A549 cells after 72 hrs by MTT assay; assay type: functional, cell-based, Homo sapiens; conditions: Homo sapiens, A549, 72 h; summary of the method: as §1
[2] = Toxicity in ip dosed B6D2F1 mouse; assay type: organism-based; conditions: in vivo
Summary of the method: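 Acute MTD was set by a single i.p. dose to groups of three healthy female B6D2F1 mice, at 2.5, 5, 10, 20, 40, 80 and 160 mg/kg. The MTD is the dose just below the lowest dose that killed at least one mouse.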

[3] = Antiproliferative activity against U373MG cells after 72 hrs by MTT assay; assay type: functional, cell-based, Homo sapiens, U-373MG ATCC; conditions: Homo sapiens, U373 MG, 72 h; summary of the method: as §1
HCT-15 = assay: Antiproliferative activity against HCT15 cells after 72 hrs by MTT assay; assay type: functional, cell-based, Homo sapiens; summary of the method: as §1

Row | Structure (SMILES) | IC50 (MCF7) | Activity (L1210) | IC50 (LoVo; Homo sapiens, LoVo, 72 h) | IC50 ([1]; Homo sapiens, Hs 683, 72 h) | IC50 (A549) | MTD [2] | IC50 [3] | IC50 (HCT-15; Homo sapiens, HCT-15, 72 h) | IC50 (LoVo; lovo) | IC50 ([1]; hs 683) | IC50 (HCT-15; hct-15)
1 | CN(C)CCN1C(=O)c2cccc3cc(NC(=O)Nc4ccc(C#N)cc4)cc(c23)C1=O | 3.1 µM | 207% | 4.2 µM | 5 µM | 3.5 µM | > 80 mg/kg | 0.9 µM | 9.7 µM | – | – | –
2 | CN(C)CCN1C(=O)c2cccc3cc(NC(=S)NCc4ccc5c(c4)OCO5)cc(c23)C1=O | > 10 µM | – | > 10 µM | > 10 µM | > 10 µM | > 80 mg/kg | > 10 µM | > 10 µM | – | – | –
3 | CN(C)CCN1C(=O)c2cccc3cc(NC(=S)Nc4ccc(OC(F)(F)F)cc4)cc(c23)C1=O | 4.8 µM | 171% | 4 µM | 6.4 µM | 4.3 µM | 40 mg/kg | 3.6 µM | 5.9 µM | – | – | –
4 | CN(C)CCN1C(=O)c2cccc3cc(/N=C\c4ccc(C#N)cc4)cc(c23)C1=O | 7.4 µM | 135% | 4.1 µM | > 10 µM | 7.7 µM | > 80 mg/kg | 4.2 µM | 9.9 µM | – | – | –
5 | CN(C)CCN1C(=O)c2cccc3cc(NCc4ccccc4O[C@H]4O[C@H](CO)[C@@H](O)[C@H](O)[C@H]4O)cc(c23)C1=O | – | 113% | – | – | – | > 80 mg/kg | – | – | – | – | –
6 | CN(C)CCN1C(=O)c2cccc3cc(NC(=S)Nc4ccc(C#N)cc4)cc(c23)C1=O | > 10 µM | – | > 10 µM | > 10 µM | > 10 µM | > 80 mg/kg | 9.4 µM | > 10 µM | – | – | –
7 | CN(C)CCN1C(=O)c2cccc3cccc(c23)C1=O | 10 µM | 156% | 4.7 µM | 6.9 µM | 5.6 µM | 40 mg/kg | 7.5 µM | 9.2 µM | – | – | –
8 | CCOC(=O)CCC(=O)Nc1cc2c3c(cccc3c1)C(=O)N(CCN(C)C)C2=O | > 10 µM | 156% | > 10 µM | > 10 µM | > 10 µM | > 80 mg/kg | > 10 µM | > 10 µM | – | – | –
9 | CN(C)CCN1C(=O)c2cccc3cc(NC(=O)Nc4ccc(OC(F)(F)F)cc4)cc(c23)C1=O | 6.5 µM | 194% | 3.2 µM | 2.6 µM | 3.1 µM | > 80 mg/kg | 3.1 µM | 5.8 µM | – | – | –
10 | CN(C)CCN1C(=O)c2cccc3cc(NC(=O)Nc4ccc5c(c4)OCO5)cc(c23)C1=O | 6.6 µM | 187% | 4.4 µM | 5.8 µM | 5.5 µM | > 80 mg/kg | 1.4 µM | 7.7 µM | – | – | –
11 | CN(C)CCN1C(=O)c2cccc3cc(NCc4ccc5c(c4)OCCO5)cc(c23)C1=O | 8.9 µM | 150% | 4 µM | 5.5 µM | 9.7 µM | > 80 mg/kg | 7.1 µM | 6.7 µM | – | – | –
12 | CN(C)CCN1C(=O)c2cccc3cc(NCc4cc5c(cc4[N+](=O)[O-])OCO5)cc(c23)C1=O | – | 157% | – | – | – | > 80 mg/kg | – | – | 8.1 µM | > 10 µM | > 10 µM
13 | CN(C)CCN1C(=O)c2cccc3cc(NC(=O)CCCCl)cc(c23)C1=O | > 10 µM | 164% | 10 µM | > 10 µM | > 10 µM | > 80 mg/kg | > 10 µM | > 10 µM | – | – | –
14 | CN(C)CCN1C(=O)c2cccc3cc(NC=O)cc(c23)C1=O | 7.4 µM | – | 6.6 µM | 4.8 µM | 3.9 µM | > 80 mg/kg | 4.4 µM | 4.3 µM | – | – | –
15 | CCOC(=O)c1ccc(NC(=O)Nc2cc3c4c(cccc4c2)C(=O)N(CCN(C)C)C3=O)cc1 | 3.1 µM | 187% | 1.5 µM | 2.1 µM | 1.6 µM | > 80 mg/kg | 2.1 µM | 7.4 µM | – | – | –
